{"data": "Measured values of several laboratories", "RET M918T": "Proto-oncogene tyrosine-protein kinase receptor Ret (RET, Homo sapiens, UniProt P07949, M918T)", "RET V804M": "Proto-oncogene tyrosine-protein kinase receptor Ret (RET, Homo sapiens, UniProt P07949, V804M)", "RET": "Proto-oncogene tyrosine-protein kinase receptor Ret (RET, Homo sapiens, UniProt P07949)", "RET V804L": "Proto-oncogene tyrosine-protein kinase receptor Ret (RET, Homo sapiens, UniProt P07949, V804L)", "note": "Each line is one published result; the experiments were not run side by side."}
{"Structure (SMILES)": "O=C(c1ccc(Nc2ncc(Cl)c(-c3ccc(Cl)s3)n2)cc1)N1CCC(N2CCCC2)CC1", "target": "RET M918T", "observed": "binding", "method": "competition with immobilised ligand", "concentration": "1 µM", "remaining binding [%]": 8.4}
{"Structure (SMILES)": "Cc1cnn2ncc(-c3ccnc(N(C)C)n3)c2c1", "target": "RET V804M", "observed": "binding", "concentration": "1 µM", "remaining binding [%]": 100}
{"Structure (SMILES)": "O=C(NCCCN1CCOCC1)c1ccc(Nc2ncc(Cl)c(-c3ccc(Cl)s3)n2)cc1", "target": "RET", "observed": "binding", "method": "competition with immobilised ligand", "concentration": "1 µM", "remaining binding [%]": 24}
{"Structure (SMILES)": "CCOCCn1cc(C(=O)Nc2ccc(-n3nc(-c4cccnc4)cc3C(F)(F)F)cn2)ccc1=O", "target": "RET", "observed": "cell-free assay", "method": "competition with immobilised ligand", "concentration": "1 µM", "remaining binding [%]": 83}
{"Structure (SMILES)": "COc1cnc(Nc2cccc(S(N)(=O)=O)c2)nc1N1CCN(c2ccccc2)C(=O)C1", "target": "RET", "observed": "binding", "method": "competition with immobilised ligand", "concentration": "1 µM", "remaining binding [%]": 90}
{"Structure (SMILES)": "CN(C)c1nccc(-c2cnc3ncccn23)n1", "target": "RET", "observed": "binding", "concentration": "1 µM", "remaining binding [%]": 91}
{"Structure (SMILES)": "COc1ncc2cc3ccccc3nc2c1C#N", "target": "RET M918T", "observed": "cell-free assay", "method": "competition with immobilised ligand", "concentration": "5 µM", "remaining binding [%]": 96}
{"Structure (SMILES)": "O=C(c1ccc(Nc2nccc(-c3cc4ccccc4s3)n2)cc1)N1CCC(N2CCCC2)CC1", "target": "RET M918T", "observed": "binding", "method": "competition with immobilised ligand", "concentration": "1 µM", "remaining binding [%]": 83}
{"Structure (SMILES)": "C[C@@H](c1ccc(-n2cnc3c(N)ncnc32)cc1)N1CCc2nn(C)c(Cc3ccccc3)c2C1=O", "target": "RET V804M", "observed": "binding", "method": "competition with immobilised ligand", "concentration": "0.1 µM", "remaining binding [%]": 80}
{"Structure (SMILES)": "CC(=O)Nc1c(C(C)=O)c(=O)n(C)c2nc(-c3ccc(Cl)cc3Cl)c(-c3ccc(Cl)cc3)cc12", "target": "RET", "observed": "cell-free assay", "method": "competition with immobilised ligand", "concentration": "1 µM", "remaining binding [%]": 100}
{"Structure (SMILES)": "C[C@@H]1CCN(c2nccc(-c3cnn4ncccc34)n2)C1", "target": "RET", "observed": "binding", "concentration": "1 µM", "remaining binding [%]": 70}
{"Structure (SMILES)": "Cn1nc(C(F)(F)F)cc1-c1cnc(N2CCc3cc(S(=O)(=O)Nc4c(F)cc(Cl)cc4F)cc(N4CCCC4=O)c32)nc1", "target": "RET V804M", "observed": "cell-free assay", "method": "competition with immobilised ligand", "concentration": "1 µM", "remaining binding [%]": 98}
{"Structure (SMILES)": "O=C(NCC1CCOCC1)c1n[nH]cc1NC(=O)c1c(F)cccc1F", "target": "RET", "observed": "binding", "method": "competition with immobilised ligand", "concentration": "1 µM", "remaining binding [%]": 98}
{"Structure (SMILES)": "C=CC(=O)N1CCC(C(=O)NCC(=O)N2CCN(c3nc(-c4cnc(N)nc4C(F)F)nc(N4CCOCC4)n3)CC2)CC1", "target": "RET", "observed": "binding", "method": "competition with immobilised ligand", "concentration": "1 µM", "remaining binding [%]": 94}
{"Structure (SMILES)": "N[C@@H]1CCN(c2nccc(-c3cnn4ncccc34)n2)C1", "target": "RET", "observed": "binding", "concentration": "1 µM", "remaining binding [%]": 100}
{"Structure (SMILES)": "CCC(=O)N[C@H]1CC[C@@H](C(=O)N(C)c2ccc(-c3nc4ccccc4o3)cc2)C1", "target": "RET V804M", "observed": "cell-free assay", "method": "competition with immobilised ligand", "concentration": "1 µM", "remaining binding [%]": 100}
{"Structure (SMILES)": "Nc1ncc2c(n1)-c1c([nH]c3ccc(C#CC4CC4)cc13)CCCC2", "target": "RET V804M", "observed": "binding", "method": "competition with immobilised ligand", "concentration": "1 µM", "remaining binding [%]": 100}
{"Structure (SMILES)": "CS(=O)(=O)N1CCCC(NC(=O)[C@H](CCC2CCCCC2)NC(=O)c2ccc(CNC(=O)c3cnc4ccccn34)cc2)C1 (some centres unmarked)", "target": "RET M918T", "observed": "cell-free assay", "method": "competition with immobilised ligand", "concentration": "0.1 µM", "remaining binding [%]": 93}
{"Structure (SMILES)": "c1cnn2ncc(-c3ccnc(N4CCC45COC5)n3)c2c1", "target": "RET V804L", "observed": "binding", "concentration": "1 µM", "remaining binding [%]": 91}
{"Structure (SMILES)": "CCC(=N\\O)/C(C)=C/c1ccc(F)cc1", "target": "RET M918T", "observed": "cell-free assay", "method": "competition with immobilised ligand", "concentration": "1 µM", "remaining binding [%]": 100}
{"Structure (SMILES)": "CC1CCCN1c1nccc(-c2cnn3ncccc23)n1 (centres unmarked)", "target": "RET M918T", "observed": "binding", "concentration": "1 µM", "remaining binding [%]": 89}
{"Structure (SMILES)": "c1ccc(N2CCN(Cc3nc4ccccc4[nH]3)CC2)nc1", "target": "RET", "observed": "cell-free assay", "method": "competition with immobilised ligand", "concentration": "1 µM", "remaining binding [%]": 100}
{"Structure (SMILES)": "CN1CCN(c2ccc(Nc3nccc(-c4ccccc4)n3)cc2C(F)(F)F)CC1", "target": "RET V804L", "observed": "binding", "concentration": "10 µM", "remaining binding [%]": 40}
